Measured values of several laboratories.
Protocols differ between the studies behind these lines.
Target: Homeodomain-interacting protein kinase 2 (HIPK2, Homo sapiens, UniProt Q9H2X6)

| SMILES | effect on | mode | technique | tested at | endpoint | value |
| --- | --- | --- | --- | --- | --- | --- |
| O=C1Nc2ccc(Cl)cc2C1=Cc1cc(Cl)c(O)c(Cl)c1 | cell-free assay |  |  | 0.5 µM | remaining signal | 122% |
| COc1cc2ncnc(Nc3ccc(Oc4ccccc4)cc3C)c2cc1OC | enzyme activity | inhibitor |  | 1 µM | inhibition | 3% |
| O=C(O)c1ccc2c(c1)nc(Nc1ccc3ccccc3c1)c1ccncc12 | enzyme activity | inhibitor | radiometric | 1 µM | remaining activity | 4% |
| CCN(CC)CCNC(=O)c1c(C)[nH]c(/C=C2\C(=O)Nc3ccc(F)cc32)c1C | enzyme activity | inhibitor |  | 0.3 µM | inhibition | 20% |
| Nc1ncnc2occ(-c3ccc(NC(=O)Nc4cc(C(F)(F)F)ccc4F)cc3)c12 | cell-free assay | inhibitor |  | 20 µM | remaining signal | 0.05% |
| O=C(O)c1ccc2c(c1)nc(NCCc1cccc(Cl)c1)c1ccncc12 | enzyme activity | inhibitor | radiometric | 1 µM | remaining activity | 20% |
| CNC(=O)Nc1ccc2c(c1)CC[C@@]21OC(=O)N(CC(=O)N(Cc2ccc(F)cc2)[C@@H](C)C(F)(F)F)C1=O | cell-free assay |  | competition with immobilised ligand | 1 µM | remaining binding | 95% |
| CCOc1cc(-c2nncn2C)ccc1Nc1ncc2cc(C)nc(NCC(C)(C)C)c2n1 | enzyme activity | inhibitor | FRET | 1 µM | inhibition | < 15% |
| CNC(=O)Nc1ccc2c(c1)[C@@]1(CC2)OC(=O)N(CC(=O)N(Cc2ccc(F)cc2)[C@@H](C)C(F)(F)F)C1=O | cell-free assay |  | competition with immobilised ligand | 1 µM | remaining binding | 78% |
| O=C(O)c1ccc2c(c1)nc(Nc1ccccc1Cl)c1ncncc12 | enzyme activity | inhibitor | radiometric | 1 µM | remaining activity | 3% |
| COc1cc(-c2cn(C3CCc4c(F)cccc4N(CC(F)(F)F)C3=O)nn2)ccc1-n1cnc(C)c1 (stereo not drawn) | cell-free assay |  | competition with immobilised ligand | 1 µM | remaining binding | 100% |
| O=C(O)c1ccc2c(c1)nc(NCc1ccccc1)c1ccncc12 | enzyme activity | inhibitor | radiometric | 1 µM | remaining activity | 51% |
| COc1cccc(CNC(=O)c2nc3scc(COCc4ccc(C(=O)O)cc4)c3c(=O)[nH]2)c1 | cell-free assay |  | competition with immobilised ligand | 1 µM | remaining binding | 72.9% |
| O=C(O)c1ccc2c(c1)nc(NCCc1cccc(Cl)c1)c1ncncc12 | enzyme activity | inhibitor | radiometric | 1 µM | remaining activity | 36% |
| O=C1NC(=O)c2cc(Nc3ccc(F)cc3)c(Nc3ccc(F)cc3)cc21 | cell-free assay |  |  | 0.5 µM | remaining signal | 96.6% |
| COc1cc(-c2cc(-c3ccc(N4CCNCC4)cc3)cnc2C)cc(OC)c1OC | enzyme activity | inhibitor |  | 1 µM | inhibition | 2% |
| COc1ccc2c(c1)O[C@H](c1ccc(OC)c(OC)c1)C[C@@H]2NC(=O)C1(c2ccc3c(c2)OC(F)(F)O3)CC1 | cell-free assay |  | competition with immobilised ligand | 1 µM | remaining binding | 98% |
| COc1cc(/C=C/C(=O)CC(=O)/C=C/c2ccc(O)c(OC)c2)ccc1O | enzyme activity | inhibitor |  | 1 µM | activity vs control | 54% |
| NS(=O)(=O)c1cc(NC(=O)Cc2ccccc2)ccc1Oc1cccc(Cl)c1 | cell-free assay |  | competition with immobilised ligand | 1 µM | remaining binding | 62% |
| COc1cccc(CCNc2nc3cc(C(=O)O)ccc3c3cnccc23)c1 | enzyme activity | inhibitor | radiometric | 1 µM | remaining activity | 10% |
| Cc1ccc(Nc2nccc(N(C)c3ccc4c(C)n(C)nc4c3)n2)cc1S(N)(=O)=O | enzyme activity | inhibitor |  | 10 µM | inhibition | 21% |
| Cc1cc(NC(=O)c2cccc3cc(-c4cccc5[nH]nc(N)c45)ccc23)ccc1F | enzyme activity | inhibitor |  | 0.1 µM | activity vs control | 103% |
| O=C(O)c1ccc2c(c1)nc(Nc1ccc3ccccc3c1)c1ncncc12 | enzyme activity | inhibitor | radiometric | 1 µM | remaining activity | -3% |
| O=C1NC(c2ccccn2)Sc2ccccc21 (stereo not drawn) | cell-free assay |  | competition with immobilised ligand | 1 µM | remaining binding | 80% |
| N#CCCc1ccc2c(c1)-c1[nH]c3ccc([N+](=O)[O-])cc3c1CC(=O)N2 | cell-free assay |  |  | 0.5 µM | remaining signal | 106% |
| CC(=O)N1CCC(c2ccc(C(=O)NC3=NCCN3)cc2C(F)(F)F)CC1 | cell-free assay |  | competition with immobilised ligand | 1 µM | remaining binding | 100% |
| O=C(O)c1ccc2c(c1)nc(Nc1ccccc1)c1ccncc12 | enzyme activity | inhibitor | radiometric | 1 µM | remaining activity | 10% |
